# Results of several laboratories.
# Compare with care: the assays were run in different laboratories.
# Target: Serine/threonine-protein kinase PLK3 (PLK3, Homo sapiens, UniProt Q9H4B4)
Structure (SMILES),assay,conditions,quantity,result
C#Cc1cnc(Nc2ccnc(CO)c2)nc1Nc1ccccc1S(C)(=O)=NC#N (stereo not shown),cell-free assay,1 µM,remaining signal,34%
C[C@H]1CC[C@H](n2c3cnccc3c3cnc(Nc4ccc5c(n4)CCN(C(=O)CO)C5)nc32)CC1,cell-free assay,1 µM,remaining signal,100%
CC#CC(=O)N1CCC[C@H]1c1nc(-c2ccc(C(=O)Nc3ccccn3)cc2)c2c(N)nccn12,"enzyme activity, inhibitor",1 µM,inhibition,0%
COc1ccc2oc(-c3ccc4nc(N)oc4c3)c/c(=N\c3ccccc3NC(=O)CCN)c2c1,binding,1 µM,remaining binding,101%
COc1ccc2[nH]c3c4[nH]c5ccc(OC)cc5c4c4c(c3c2c1)C(=O)NC4=O,binding,1 µM,remaining binding,88%
CCCCC(=O)Nc1ccc(-c2ccc3ncn(CCC)c(=O)c3c2)cn1,"binding, competition with immobilised ligand",0.5 µM,remaining binding,98%
C1=C/COCc2cc(ccc2OCCN2CCCC2)Nc2nccc(n2)-c2cccc(c2)COC/1,binding,0.1 µM,remaining binding,99%
C#Cc1cc(-c2cc(Nc3nc(N[C@@H](C)c4ccc(F)cn4)ncc3Cl)n[nH]2)ccc1C=O,"enzyme activity, inhibitor",0.2 µM,inhibition,12.9%
N#Cc1ccc(NC(=O)Nc2ccccc2)cc1,"cell-free assay, competition with immobilised ligand",25 µM,remaining binding,88%
C=CC(=O)N1CCC([C@@H]2CCNc3c(C(N)=O)c(-c4ccc(Oc5ccccc5)cc4)nn32)CC1,"enzyme activity, inhibitor",1 µM,inhibition,2%
